Test results reported in ChEMBL document CHEMBL4041535, “Rational design, synthesis and in vitro evaluation of novel exo-methylene butyrolactone salicyloylamide as NF-κB inhibitor” (Bioorg Med Chem Lett, 2017).
Active and inactive are the calls of the source. The calls are words filed in the database; no cut-off is given here.

Legend:
ES2 [1] = experiment: Antimigratory activity against human ES2 cells at 1 to 10 ug/ml after 24 hrs by radius 96-well migration assay; type: functional, cell-based
How it was run: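 ES-2 cells treated 24 h; migration read by Radius 96-well cell migration assay. Mean ± SD of 3 determinations.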

[2] = target: Transcription factor p65 (Mus musculus) (UniProt Q04207); experiment: Inhibition of LPS-induced NFkappaB p65-mediated iNOS mRNA expression in mouse RAW264.7 cells at 0.1 to 1 ug/ml preincubated for 30 mins followed by LPS addition measured after 24 hrs by qPCR method; type: cell-based
Transcription factor p65 (Mus musculus), sequence (Q04207 whole entry): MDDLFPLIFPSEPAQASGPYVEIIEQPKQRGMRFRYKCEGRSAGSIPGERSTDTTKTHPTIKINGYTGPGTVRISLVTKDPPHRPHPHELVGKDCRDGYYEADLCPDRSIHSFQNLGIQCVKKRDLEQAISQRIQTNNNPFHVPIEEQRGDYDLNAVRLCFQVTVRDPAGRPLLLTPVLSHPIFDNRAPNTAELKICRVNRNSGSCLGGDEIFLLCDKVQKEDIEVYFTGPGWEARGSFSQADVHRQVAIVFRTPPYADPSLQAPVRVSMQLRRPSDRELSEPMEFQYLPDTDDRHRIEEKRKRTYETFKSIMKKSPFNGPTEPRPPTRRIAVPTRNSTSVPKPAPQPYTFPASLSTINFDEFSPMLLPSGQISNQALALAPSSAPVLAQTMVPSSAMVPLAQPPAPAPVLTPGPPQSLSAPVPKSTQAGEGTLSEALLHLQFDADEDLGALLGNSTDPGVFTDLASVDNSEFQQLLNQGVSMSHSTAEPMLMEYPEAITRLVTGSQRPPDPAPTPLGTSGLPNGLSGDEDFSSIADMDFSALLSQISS
How it was run: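 RAW264.7 cells incubated with compound plus LPS 24 h; iNOS mRNA detected by semi-quantitative PCR.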

[3] = target: Transcription factor p65 (Mus musculus) (UniProt Q04207); experiment: Inhibition of LPS-induced NFkappaB p65-mediated IL-6 secretion in mouse RAW264.7 cells at 0.1 to 1 ug/ml preincubated for 30 mins followed by LPS addition measured after 24 hrs by ELISA; type: cell-based
How it was run: (§1)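 RAW264.7 cells given compound 30 min before LPS, then incubated 24 h. IL-6, IL-1β, TNF-α in medium quantified by ELISA. Mean ± SD of 3 determinations.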

[4] = target: Transcription factor p65 (Homo sapiens) (UniProt Q04206); experiment: Inhibition of constitutively activated NFkappaB p65 in human ES2 cells at 3 to 10 ug/ml after 2 hrs by kappaB DNA binding based colorimetric method; type: cell-based
Transcription factor p65 (Homo sapiens), sequence (Q04206 whole entry): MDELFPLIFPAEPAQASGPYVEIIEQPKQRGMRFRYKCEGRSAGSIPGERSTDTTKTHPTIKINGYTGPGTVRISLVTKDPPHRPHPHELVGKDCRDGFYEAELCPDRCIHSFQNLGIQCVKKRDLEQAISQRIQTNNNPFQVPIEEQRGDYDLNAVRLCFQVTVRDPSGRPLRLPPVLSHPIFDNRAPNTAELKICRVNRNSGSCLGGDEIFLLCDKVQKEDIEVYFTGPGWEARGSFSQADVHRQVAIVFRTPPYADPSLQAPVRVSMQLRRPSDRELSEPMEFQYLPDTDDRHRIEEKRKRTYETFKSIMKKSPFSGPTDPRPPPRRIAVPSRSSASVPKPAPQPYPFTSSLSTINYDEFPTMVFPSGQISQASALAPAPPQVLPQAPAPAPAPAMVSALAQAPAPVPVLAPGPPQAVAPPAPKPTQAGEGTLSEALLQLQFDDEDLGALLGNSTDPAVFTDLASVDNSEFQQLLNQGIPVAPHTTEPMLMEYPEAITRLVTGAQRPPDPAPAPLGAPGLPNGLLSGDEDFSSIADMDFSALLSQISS
How it was run: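 ES-2 cells exposed to compound 2 h. Nuclear extract prepared. p65 binding to κB DNA-coated dish detected with labeled p65 antibody.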

[5] = target: Transcription factor p65 (Homo sapiens) (UniProt Q04206); experiment: Inhibition of NFkappaB p65 in human ES2 cells assessed as reduction in MMP2 mRNA expression at 0.1 to 1 ug/ml after 24 hrs by qPCR method; type: cell-based
How it was run: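 ES-2 cells incubated with compound 24 h; MMP-2 mRNA detected by semi-quantitative PCR.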

[6] = Cytotoxicity against human ES2 cells assessed as reduction in cell viability up to 30 ug/ml after 24 hrs by MTT assay; type: cell-based; details: es2, 24 h
How it was run: (§2)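 Cells treated with compound 24 h; viability by MTT. Mean ± SD of 3 determinations.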

[7] = target: Transcription factor p65 (Mus musculus) (UniProt Q04207); experiment: Inhibition of LPS-induced NFkappaB p65-mediated iNOS induction in mouse RAW264.7 cells assessed as reduction in NO production at 1 ug/ml using 12 hrs PBS incubated compound preincubated for 30 mins with cells followed by LPS addition measured after 24 hrs by Griess assay; type: cell-based
How it was run: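 Compound pre-incubated in PBS at 100 µg/ml, then added to RAW264.7 cells to give 1 µg/ml. LPS 10 ng/ml added 30 min later, 24 h. NO by Griess assay. Mean ± SD of 3 determinations.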

[8] = target: Transcription factor p65 (Mus musculus) (UniProt Q04207); experiment: Inhibition of LPS-induced NFkappaB p65-mediated IL-1beta secretion in mouse RAW264.7 cells at 0.1 to 1 ug/ml preincubated for 30 mins followed by LPS addition measured after 24 hrs by ELISA; type: cell-based; how it was run: as §1
[9] = target: Transcription factor p65 (Homo sapiens) (UniProt Q04206); experiment: Inhibition of NFkappaB p65 in human ES2 cells assessed as reduction in MMP2 secretion at 3 to 10 ug/ml after 24 hrs by ELISA; type: cell-based
How it was run: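 ES-2 cells incubated with compound 24 h; secreted MMP-2 in medium by ELISA. Mean ± SD of 3 determinations.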

[10] = target: Transcription factor p65 (Mus musculus) (UniProt Q04207); experiment: Inhibition of LPS-induced NFkappaB p65 activation in mouse RAW264.7 cells at 0.3 to 1 ug/ml preincubated for 30 mins followed by LPS addition measured after 2 hrs by kappaB DNA binding based colorimetric method; type: cell-based
How it was run: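 RAW264.7 cells given compound 30 min before LPS, stimulated 2 h. Nuclear extract prepared. p65 binding measured on κB DNA-coated dish with labeled p65 antibody (TransAM kit). Mean ± SD of 3 independent experiments.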

[11] = Chemical stability in PBS at 100 ug/ml up to 12 hrs at 37 degC by HPLC analysis; type: physicochemical; details: buffer
How it was run: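 Compound dissolved in PBS at 100 µg/ml, held at 37 °C for 0, 30 min, 1, 2, 6, 12 h. Extracted into ethyl acetate, dried, then quantified by HPLC. Column: ODS at 40 °C. Mobile phase: acetonitrile/0.1% ammonium acetate (22:78), 0.3 mL/min. UV detection at 254 nm. Mean ± SD of 3 determinations.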

RAW264.7 = experiment: Cytotoxicity against mouse RAW264.7 cells assessed as reduction in cell viability up to 1 ug/ml after 24 hrs by MTT assay; type: cell-based; details: raw264.7, 24 h; how it was run: as §2
[12] = target: Transcription factor p65 (Mus musculus) (UniProt Q04207); experiment: Inhibition of LPS-induced NFkappaB p65-mediated iNOS induction in mouse RAW264.7 cells assessed as reduction in NO production preincubated for 30 mins followed by LPS addition measured after 24 hrs by Griess assay; type: cell-based
How it was run: (§3)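 RAW264.7 cells given compound 30 min before LPS, then incubated 24 h. Nitrite in medium measured by Griess assay. Mean ± SD of 3 determinations.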

[13] = target: Transcription factor p65 (Mus musculus) (UniProt Q04207); experiment: Inhibition of LPS-induced NFkappaB p65-mediated TNF-alpha secretion in mouse RAW264.7 cells at 0.1 to 1 ug/ml preincubated for 30 mins followed by LPS addition measured after 24 hrs by ELISA; type: cell-based; how it was run: as §1
[14] = target: Transcription factor p65 (Mus musculus) (UniProt Q04207); experiment: Inhibition of kappaB DNA binding to NFkappaB p65 in LPS-stimulated mouse RAW264.7 nuclear extract at 3 to 10 ug/ml after 15 mins by colorimetric method
How it was run: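 RAW264.7 cells stimulated with LPS 2 h to accumulate nuclear NF-κB. Nuclear extract prepared; compound added directly to extract. p65-κB DNA binding read with TransAM NF-κB p65 kit. Mean ± SD of 3 independent experiments.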

ES2 [15] = experiment: Anti-invasive activity against human ES2 cells at 0.1 to 0.3 ug/ml after 24 hrs by Diff-Quick staining based matrigel chamber assay; type: functional, cell-based
How it was run: (§4)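 ES-2 ovarian clear cell carcinoma cells exposed to compound 24 h; invasion through Matrigel chamber. Mean ± SD of 4 fields.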

[16] = target: Transcription factor p65 (Homo sapiens) (UniProt Q04206); experiment: Inhibition of kappaB DNA binding to NFkappaB p65 in human ES2 nuclear extract at 3 to 10 ug/ml after 15 mins by colorimetric method
How it was run: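 Compound added directly to ES-2 nuclear extract. p65 binding to κB DNA-coated dish detected with labeled p65 antibody. Mean ± SD of 3 independent experiments.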

ES2 [17] = experiment: Anti-invasive activity against human ES2 cells at 1 to 10 ug/ml after 24 hrs by Diff-Quick staining based matrigel chamber assay; type: functional, cell-based; how it was run: as §4
[18] = target: Transcription factor p65 (Mus musculus) (UniProt Q04207); experiment: Inhibition of LPS-induced NFkappaB p65-mediated iNOS induction in mouse RAW264.7 cells assessed as reduction in NO production at 0.3 to 10 ug/ml preincubated for 30 mins followed by LPS addition measured after 24 hrs by Griess assay; type: cell-based; how it was run: as §3

inhibition [2] | inhibition [3] | inhibition [4] | inhibition [5] | inhibition [7] | inhibition [8] | inhibition [9] | inhibition [10] | Stability [11] | inhibition [12] | inhibition [13] | inhibition [14] | inhibition [16] | inhibition [18] | SMILES | inhibition (ES2 [1]) | Activity [6] | Activity (RAW264.7) | inhibition (ES2 [15]) | inhibition (ES2 [17])
Active | Active | Active | Active | Active | Active | Active | Active | Stable | Dose-dependent effect | Active | Active | Active | – | C=C1C(=O)OC[C@H]1NC(=O)c1ccccc1O | Active | Non-Toxic | Non-Toxic | Active | –
– | – | Active | – | – | – | – | Active | Unstable | – | – | Active | – | Active | O=C(NC1=CC(=O)[C@H]2O[C@H]2[C@H]1O)c1ccccc1O [DEHYDROXYMETHYLEPOXYQUINOMICIN] | – | – | – | – | Active
